Key:
PDX AML-04030094 model = test: Survival of AML PDX mice; type: in vivo, mouse; conditions: 1 mg/kg oral, 5-days on/2-days off, NSG AML PDX mice
C57BL/6J mice [1] = test: Spontaneous pain; type: in vivo, mouse
AML blasts [2] = test: Intracellular metabolites in AML blasts; type: cell-based, human
AML blasts [3] = test: Seahorse oxygen consumption rate of AML blasts from treated patients; type: cell-based, human
Outline: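 Fresh heparinised patient blood was mixed with equal-volume EasySep buffer and depleted of CD3/CD19-positive cells with an antibody cocktail. Isolated blasts were counted and used immediately for Seahorse basal and maximal OCR, normalised to cell number, with 2–6 technical replicates. Sampling was pre-dose (C1D1), after one week (C1D7/C1D14) and during extended dosing (C1D15/21/28). A two-sided paired t-test was used.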

ATF3 = ATF3 expression in DRG; type: in vivo, mouse; conditions: 1 or 5 mg/kg
Outline: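 Mice received test compound (1 or 5 mg/kg) or vehicle orally, once daily, 5 days on/2 off, then another 5 days. DRG were taken 12 days after the last dose and processed as PFA-fixed, OCT-embedded 14 μm frozen sections. Sections were incubated overnight with anti-ATF3 (1:500) in PBS with 2% donkey serum and 0.1% saponin, then Alexa 594 secondary and DAPI. Imaging was confocal. Positive control was spared-nerve-injury DRG; staining was repeated three times.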

[4] = Plasma IACS-010759 exposure versus venous lactate in AML and Solid Tumor cohorts; type: in vivo, human
C57BL/6J mice [5] = test: Intraepidermal nerve fiber density in hind paw skin; type: in vivo, mouse; conditions: highest dose
Outline: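 Male C57BL/6J mice were given vehicle (0.5% methylcellulose) or 1 or 5 mg/kg test compound by oral gavage once daily, 5 days on/2 off, then a further 5 days on. Glabrous hind paw skin was collected 12 days after the final dose. PGP9.5-stained fibres crossing the collagen-stained dermal–epidermal junction were counted by confocal microscopy as IENFs/mm, five random images per mouse. n=12/8/8; one-way ANOVA with Dunnett's; mean ± SE.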

advanced solid tumors = test: Solid Tumor trial: response by RECISTv1.1; type: in vivo, human
mitochondrial complex I = conditions: by binding the ND1 subunit at the entrance to the quinone binding channel; cited from earlier work
AML trial = type: in vivo, human; conditions: for Average highest lactate level during OXPHOS: AML
Outline: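 Both trials graded adverse events with NCI CTCAE v4.03. In the AML trial, all patients had close monitoring of lactate, blood pH and electrolytes. Patients with lactate >4 mmol/L, pH <7.30 and symptoms were hospitalised for at least 24 h. Dose-limiting lactic acidosis was lactate >4.0 mmol/L, pH <7.35, low CO2, raised anion gap and/or symptoms, confirmed by arterial sampling.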

relapsed/refractory AML = test: AML trial: response by European LeukemiaNet 2017; type: in vivo, human; conditions: n=17
Outline: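 Relapsed/refractory AML patients were dosed by cohort. Cohorts 1–2 got 0.5 or 1.0 mg on Day 1 and Day 8 of cycle 1, then daily in later cycles. Cohorts 3–4 got induction of 2.0 or 2.5 mg daily on Days 1–7. Maintenance followed at 0.5 mg once weekly (cohort 3) or 1.0 mg thrice weekly (cohort 4).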

C57BL/6J mice [6] = test: Sensorimotor function; type: in vivo, mouse
[7] = Plasma lactate in NSG and B6 mice; type: in vivo, mouse; conditions: escalating doses
Solid Tumor trial = type: in vivo, human; conditions: for Average highest lactate level during OXPHOS: Solid Tumors
[8] = system: blasts from the spleen of NSG mice; test: Baseline OCR of blasts from the spleen of NSG mice; type: in vivo, mouse; conditions: 0.1 and 0.3 mg/kg, 5-days on/2-days off
Outline: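 Female NSG mice received 250 cGy cesium irradiation 24 h before tail-vein injection of 0.5 × 10^5 AML PDX cells. Mice were randomized (n=9/group) to vehicle (0.5% methylcellulose) or 0.1, 0.3, 1 or 5 mg/kg test compound, 5 days on/2 days off. Spleens were taken at euthanasia for baseline OCR of blasts. N=5 biologically independent samples; two-sided unpaired t-test.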

DRG neurons = test: Mitochondrial function; type: in vivo, mouse
AML blasts [9] = test: Ratio of mitochondrial to genomic DNA in AML blasts; type: cell-based, human; conditions: pre- vs post-dose Day 16/21/27/28; p=0.04
[10] = Human plasma concentrations of IACS-010759; type: in vivo
Outline: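 Patient plasma (50 μL) was extracted with acetonitrile containing diclofenac internal standard, vortexed 10 min and spun 2000 g for 10 min. Extract was diluted 1:1 with water for LC-MS/MS with the column at 40 °C. MRM transitions were m/z 563.1>172.1 for analyte and 295.9>151.2 for standard. The method was validated over 0.05–50.0 ng/mL.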

C57BL/6J mice [11] = type: in vivo, mouse; conditions: 30 mg/kg ACY-1215 co-administered with IACS-010759
C57BL/6J mice [12] = test: Mechanical allodynia of hind paws; type: in vivo, mouse; conditions: 30 mg/kg ACY-1215 co-administered with 0.3 or 1 mg/kg IACS-010759
[13] = blasts from Patient 17 (highest exposure), p<0.01
[14] = end of the first 7-day QD dosing vs pre-treatment
[15] = 30 mg/kg ACY-1215 co-administered with IACS-010759

**Q.** Which results are given for Cc1nc(-c2nc(-c3ccc(OC(F)(F)F)cc3)no2)nn1Cc1cccc(N2CCC(S(C)(=O)=O)CC2)c1 [IACS-010759]?
**A.** extension of median survival (PDX AML-04030094 model): 7 days; spontaneous pain: time in the chamber associated with pain relief (C57BL/6J mice [1]; IACS-010759-treated vs vehicle-treated mice): spent significantly more time in the chamber associated with pain relief; NAD+ levels (AML blasts [2]; blasts from Patient 16): did not affect; intracellular NMP, NDP and NTP levels (AML blasts [2]; blasts from Patient 16 (weakest exposure)): did not affect levels of NMP, NDP, and NTP; intracellular NMP and NDP levels (AML blasts [2]; [13]): significantly increased; intracellular NTP levels (AML blasts [2]; [13]): significantly decreased; NAD+ levels (AML blasts [2]; blasts from Patient 17, p = 0.03): NAD+ levels significantly decreased; NAD+ levels (AML blasts [2]; blasts from Patient 19): NAD+ levels significantly increased; intracellular NTP levels (AML blasts [2]; blasts from Patient 19 (lower exposure), p<0.05): significantly reduced NTP levels; patients with >25% reduction in baseline OCR in blasts (AML blasts [3]; [14]): 6/12; patients with >25% reduction in maximal OCR in blasts (AML blasts [3]; [14]): 8/12; patients in whom the decrease in baseline OCR was not maintained (AML blasts [3]; extended dosing, among patients with >25% reduction): 2/6; expression of ATF3 (ATF3): did not increase; drug exposure associated with increased probability of elevated lactate ([4]; equivalent of the nM value): > 4.5 ng/mL; drug exposure associated with increased probability of elevated lactate ([4]; plasma IACS-010759, AML and Solid Tumor cohorts): > 8 nM; intraepidermal nerve fiber density (IENF) in hind paw skin (C57BL/6J mice [5]): reduced intraepidermal nerve fiber density; patients with best response of RECISTv1.1 stable disease (advanced solid tumors): eight; inhibition of mitochondrial complex I (mitochondrial complex I): selectively inhibited mitochondrial complex I; recommended phase 2 dose (RP2D) (AML trial; AML and Solid Tumor trials): no RP2D was established; grade 1–2 TRAE: elevated blood lactate (AML trial; AML trial patients): 35%; grade 1–2 TRAE: myalgia (AML trial; AML trial patients): 6%; grade 1–2 TRAE: peripheral neuropathy (AML trial; AML trial patients): 12%; grade ≥3 TRAE: peripheral neuropathy (AML trial; AML trial patients): 6%; Average highest lactate level during OXPHOS (AML trial; NP (N=6)): 3.9 mmol/L; Average highest lactate level during OXPHOS (AML trial; Non-NP (N=11)): 3.0 mmol/L; response (European LeukemiaNet 2017) (relapsed/refractory AML): No patient in the AML trial responded; balance and fine motor function (C57BL/6J mice [6]; beam walk test, vs vehicle-treated mice): significant decrease in balance and fine motor function; plasma lactate ([7]; C56Bl6 mice): elevated by all doses; plasma lactate ([7]; NSG mice): only elevated by the 5 mg/kg dose; patients with grade 1–3 peripheral neuropathy (Solid Tumor trial; Solid Tumor trial): 11 patients; grade 1–2 TRAE: myalgia (Solid Tumor trial; Solid Tumor trial patients): 30%; grade 1–2 TRAE: peripheral neuropathy (Solid Tumor trial; Solid Tumor trial patients): 35%; grade 1–2 TRAE: vomiting (Solid Tumor trial; Solid Tumor trial patients): 30%; grade ≥3 TRAE: elevated blood lactate (Solid Tumor trial; Solid Tumor trial patients): 9%; grade ≥3 TRAE: nausea (Solid Tumor trial; Solid Tumor trial patients): 9%; grade ≥3 TRAE: peripheral neuropathy (Solid Tumor trial; Solid Tumor trial patients): 4%; painful neuropathy (Solid Tumor trial; Solid Tumor trial patients): not observed; Average highest lactate level during OXPHOS (Solid Tumor trial; NP (N=11)): 4.5 mmol/L; Average highest lactate level during OXPHOS (Solid Tumor trial; Non-NP (N=12)): 2.6 mmol/L; modulation of baseline OCR [8]: induced moderate modulation of baseline OCR; OCR in dorsal root ganglia (DRG neurons; 3–4 hours and 5 weeks after the last dose): dose-dependently inhibited OCR; ratio between mitochondrial and genomic DNA in blasts (AML blasts [9]): significant increase; maintenance of plasma levels of ≥20 nM ([10]; AML and Solid Tumor trials, all dosing schedules): not maintained with any dosing schedule; terminal half-life ([10]; plasma, patients): approximately 16 hours

**Q.** With O=C(CCCCCCNC(=O)c1cnc(N(c2ccccc2)c2ccccc2)nc1)NO [ACY-1215, reference compound] as the molecule, how does the “effect on IACS-010759-induced spontaneous pain” value (C57BL/6J mice [1]; [15]) read?
**A.** prevented

**Q.** And the “effect on IACS-010759-induced damage to the myelin of the sciatic nerve” value (C57BL/6J mice [11])?
**A.** prevented

**Q.** What about the “effect on IACS-010759-induced sensorimotor deficits” value (C57BL/6J mice [6]; [15]) of the same molecule?
**A.** prevented

**Q.** What about the “effect on IACS-010759-induced reduction of OCR in the DRG” value (DRG neurons; [15]) of the same molecule?
**A.** did not prevent

**Q.** What about the “effect on IACS-010759-induced mechanical allodynia” value (C57BL/6J mice [12]) of the same molecule?
**A.** significantly attenuated

Reference: PMC11975418 (Nature medicine, 2023)
